Series [1] has as its target PARP-1 (Homo sapiens, UniProt P09874). The experiment in a line: PARP-1 inhibition assay. The series is classed as biochemical.
Series [2] has as its system PARP-1-deficient DT40 cells. The experiment in a line: DT40 cell viability. To be noted: 72 h, veliparib up to 10 μM. The format is cell-based, Chicken.
Series [3] can be described thus: Water solubility. The series is classed as physicochemical.
The subject of series [4] is BRCA2-deficient DT40 cells. The experiment in a line: DT40 cell viability. The format is cell-based, Chicken. To be noted: 72 h.
In series [5] the test system is wild-type DT40 cells. As to the kind of experiment: DT40 cell viability. The series is classed as cell-based, Chicken. To be noted: 72 h, veliparib up to 10 μM. The method, boiled down: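 Chicken DT40 B-cell lines from an academic lab. 200 cells per well, continuously exposed to a range of drug concentrations for 72 h, in triplicate. Viability read by ATP content: one-step luciferase reagent added, luminescence read after 5 min. Viability is the treated ATP level over untreated ATP level × 100, with untreated set to 100%. SD from n = 3.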

Data on 16 compounds can be found in paper PMC4094269 (Journal of Medicinal Chemistry, 2014).

Entries after “also recorded” stand apart in the source; their conditions may differ.

PARP-1, sequence (P09874 whole entry): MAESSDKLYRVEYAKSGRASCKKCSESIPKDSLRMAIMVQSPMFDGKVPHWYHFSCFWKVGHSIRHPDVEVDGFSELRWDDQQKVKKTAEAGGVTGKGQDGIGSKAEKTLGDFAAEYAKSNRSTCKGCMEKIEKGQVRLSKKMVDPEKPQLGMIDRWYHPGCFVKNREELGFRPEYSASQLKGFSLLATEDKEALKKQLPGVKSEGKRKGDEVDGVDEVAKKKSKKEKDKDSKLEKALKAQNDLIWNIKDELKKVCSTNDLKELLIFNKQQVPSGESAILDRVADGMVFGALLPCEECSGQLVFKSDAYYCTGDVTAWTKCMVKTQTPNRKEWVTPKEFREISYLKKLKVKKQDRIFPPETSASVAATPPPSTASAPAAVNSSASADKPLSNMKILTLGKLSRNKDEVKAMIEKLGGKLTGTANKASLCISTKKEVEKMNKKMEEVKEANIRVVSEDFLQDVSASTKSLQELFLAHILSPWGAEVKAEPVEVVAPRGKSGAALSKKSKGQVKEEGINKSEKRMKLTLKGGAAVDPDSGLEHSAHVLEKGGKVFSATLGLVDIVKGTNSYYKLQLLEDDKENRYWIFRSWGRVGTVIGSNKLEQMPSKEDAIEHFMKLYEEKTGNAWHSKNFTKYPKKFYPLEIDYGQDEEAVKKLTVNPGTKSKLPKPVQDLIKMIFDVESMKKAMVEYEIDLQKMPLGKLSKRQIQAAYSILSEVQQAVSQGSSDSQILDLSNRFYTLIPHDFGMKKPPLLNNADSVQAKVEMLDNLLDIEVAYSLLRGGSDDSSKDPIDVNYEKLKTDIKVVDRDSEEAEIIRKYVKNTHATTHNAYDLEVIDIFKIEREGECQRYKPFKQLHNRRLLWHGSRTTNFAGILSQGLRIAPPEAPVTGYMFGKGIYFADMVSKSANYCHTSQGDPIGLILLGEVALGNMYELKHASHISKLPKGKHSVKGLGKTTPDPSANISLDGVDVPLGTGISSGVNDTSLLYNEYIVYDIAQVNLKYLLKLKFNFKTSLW

Compound `CC1Cc2cc(F)cc(C(N)=O)c2O1` (racemic) [rac-13c, 5-Fluoro-2-methyl-2,3-dihydrobenzofuran-7-carboxamide] displayed a fold more potent in series [1] (rac-13c vs 13a) of 4 fold.
Consider `CC1Cc2c(N)ccc(C(N)=O)c2O1` (racemic) [rac-28, 4-Amino-2-methyl-2,3-dihydrobenzofuran-7-carboxamide], for which the “fold increase in inhibition” value in series [1] (rac-28 vs rac-13a) is on record as 2 fold.
As to `Cc1cc2c(c(C(N)=O)c1)OC(C)C2` (stereo not shown) [Compound 13b, 2,5-Dimethyl-2,3-dihydrobenzofuran-7-carboxamide], the “PARP-1 inhibition, result in words” value in series [1] was “inactive”.
Still for that read-out and setting: for `CC1Cc2cc([N+](=O)[O-])cc(C(N)=O)c2O1` (stereo not shown) [Compound 14, 2-Methyl-5-nitro-2,3-dihydrobenzofuran-7-carboxamide] the value was “inactive”; for `CC1Cc2cc(N)cc(C(N)=O)c2O1` (stereo not shown) [Compound 15, 5-Amino-2-methyl-2,3-dihydrobenzofuran-7-carboxamide], “inactive”.
In series [1] (20 vs initial lead 3), `NC(=O)c1cc(F)cc2c1OCC2` [Compound 20, 5-Fluoro-2,3-dihydrobenzofuran-7-carboxamide] had a fold more potent of approximately 5 fold.
For `COc1ccc(/C=C2\Oc3c(C(N)=O)cccc3C2=O)cc1` [Compound 54, (Z)-2-(4′-Methoxybenzylidene)-3-oxo-2,3-dihydrobenzofuran-7-carboxamide], the “fold reduced inhibitory activity” value in series [1] (54 vs 57) was determined as 4 fold.
Consider `NC(=O)c1cccc2c1O/C(=C\c1ccccc1O)C2=O` [Compound 55, (Z)-2-(2′-Hydroxybenzylidene)-3-oxo-2,3-dihydrobenzofuran-7-carboxamide], for which the “PARP-1 inhibition, result in words” value in series [1] is on record as “Poor inhibition”.
As to `NC(=O)c1cccc2c1O/C(=C\c1ccc(O)c(O)c1)C2=O` [Compound 58, (Z)-2-(3′,4′-Dihydroxybenzylidene)-3-oxo-2,3-dihydrobenzofuran-7-carboxamide], the “fold improvement in potency” value in series [1] (58 vs core 36) amounted to 30 fold.
Turning to `NC(=O)c1cccc2c1O/C(=C\c1cc(O)cc(O)c1)C2=O` [Compound 60, (Z)-2-(3′,5′-Dihydroxybenzylidene)-3-oxo-2,3-dihydrobenzofuran-7-carboxamide], the “PARP-1 inhibition, result in words” value in series [1] was “poor inhibition; also recorded: complete loss of potency”.
Still for that read-out and setting: for `NC(=O)c1cccc2c1O/C(=C\c1cc(O)ccc1O)C2=O` [Compound 61, (Z)-2-(2′,5′-Dihydroxybenzylidene)-3-oxo-2,3-dihydrobenzofuran-7-carboxamide] the value was “poor inhibition; also recorded: complete loss of potency”.
`NC(=O)c1cccc2c1O/C(=C\c1ccc(OCCN3CCOCC3)cc1)C2=O` [Compound 65, (Z)-2-[4′-(2-Morpholin-4-ylethoxy)benzylidene]-3-oxo-2,3-dihydrobenzofuran-7-carboxamide] displayed a fold less potent in series [1] (65 vs 64) of 4 fold.
In the case of `CN1CCN(CCOc2ccc(/C=C3\Oc4c(C(N)=O)cccc4C3=O)cc2)CC1` [Compound 66, (Z)-2-{4′-[2-(4-Methylpiperazin-1-yl)ethoxy]benzylidene}-3-oxo-2,3-dihydrobenzofuran-7-carboxamide], the “cytotoxicity, result in words” value in series [2] was “minimally cytotoxic”; in series [4], “selective cytotoxicity; also recorded: selectively killed; also recorded: selectively active”; in series [5], “minimally cytotoxic”. In addition, the “water solubility, result in words” value in series [3] is given as “water-soluble”.
With `NC(=O)c1cccc2c1O/C(=C\c1ccc(OCCCN3CCOCC3)cc1)C2=O` [Compound 67, (Z)-2-[4′-(3-Morpholin-4-ylpropoxy)benzylidene]-3-oxo-2,3-dihydrobenzofuran-7-carboxamide], the times more potent in series [1] (67 vs ethyl analogue 65) is recorded as approximately 3 times.
As for `NC(=O)c1cccc2c1O/C(=C\c1ccc(OCC(=O)N3CCOCC3)cc1)C2=O` [Compound 68, (Z)-2-[4′-(2-Morpholin-4-yl-2-oxoethoxy)benzylidene]-3-oxo-2,3-dihydrobenzofuran-7-carboxamide], in series [1] (68 vs 65), the “fold improvement in potency” value is on record as 9 fold.
As to `CN1CCN(CCS(=O)(=O)Nc2ccc(/C=C3\Oc4c(C(N)=O)cccc4C3=O)cc2)CC1` [Compound 72, (Z)-2-{4-[2-(4-Methylpiperazin-1-yl)ethanesulfonylamino]benzylidene}-3-oxo-2,3-dihydrobenzofuran-7-carboxamide], in series [3], the “water solubility, result in words” value was “water-soluble”.
